{"data": "Results of several laboratories", "JAK2": "Tyrosine-protein kinase JAK2 (JAK2, Homo sapiens, UniProt O60674)", "JAK2 JH1": "Tyrosine-protein kinase JAK2, JH1 (JAK2, Homo sapiens, UniProt O60674)", "note": "Compare with care: the assays were run in different laboratories."}
{"SMILES": "C#Cc1n[nH]c2c(-c3cn(C(C)c4ccccn4)c(=O)[nH]c3=O)cc(F)cc12 (stereo not drawn)", "target": "JAK2", "assay": "enzyme activity, inhibitor", "setting": "1 µM", "measurement": "inhibition", "result": "-4.2%"}
{"SMILES": "Cn1cncc1[C@](O)(COc1ccc(C#N)cc1-c1ccc(OC(F)(F)F)cc1)c1ccc(C#N)cc1", "target": "JAK2 JH1", "assay": "cell-free assay, competition with immobilised ligand", "setting": "1 µM", "measurement": "remaining binding", "result": "91%"}
{"SMILES": "Cn1cc(-c2cc(F)cc(N3CCn4c(cc5c4CCCC5)C3=O)c2CO)cc(Nc2ccc(N3CCN(C4COC4)CC3)cn2)c1=O", "target": "JAK2", "assay": "enzyme activity, inhibitor", "setting": "0.1 µM", "measurement": "inhibition", "result": "8%"}
{"SMILES": "N#CC1(c2ccccn2)CCN(Cc2cc(C(=O)O)c(=O)n3ccccc23)CC1", "target": "JAK2 JH1", "assay": "cell-free assay, competition with immobilised ligand", "setting": "1 µM", "measurement": "remaining binding", "result": "96%"}
{"SMILES": "CC(C)(C)c1cc(C=C(C#N)C#N)cc(Br)c1O", "target": "JAK2", "assay": "enzyme activity, inhibitor", "setting": "0.5 µM", "measurement": "remaining activity", "result": "107%"}
{"SMILES": "COc1ncccc1-c1cnn2ccc(N3CCN(C(=O)OC(C)C)CC3)nc12", "target": "JAK2", "assay": "binding, competition with immobilised ligand", "setting": "1 µM", "measurement": "remaining binding", "result": "89%"}
{"SMILES": "Nc1ncc(-c2nc(N3CCOCC3)nc(N3CCOCC3)n2)c(C(F)F)n1", "target": "JAK2 JH1", "assay": "binding, competition with immobilised ligand", "setting": "10 µM", "measurement": "remaining binding", "result": "65%"}
{"SMILES": "Cn1cc(-c2cccc(N3CCc4c(sc5c4CC(C)(C)C5)C3=O)c2CO)cc(Nc2ccncn2)c1=O", "target": "JAK2", "assay": "enzyme activity, inhibitor", "setting": "1 µM", "measurement": "inhibition", "result": "-5%"}
{"SMILES": "O=c1[nH]c2ccccc2n1C1CCN(Cc2ccc(-c3[nH]c4cc5ncnc5cc4nc3-c3ccccc3)cc2)CC1", "target": "JAK2", "assay": "cell-free assay", "setting": "0.5 µM", "measurement": "remaining signal", "result": "104%"}
